Measurements as given in ChEMBL document CHEMBL2034860, “Cytotoxic heterocyclic triterpenoids derived from betulin and betulinic acid” (Bioorg Med Chem, 2012).
Blank lines part the entries; values can stand above or below the molecule they belong to.

Key:
CCRF-CEM [1] = assay: Cytotoxicity against human CCRF-CEM cells after 72 hrs by MTT assay; type: functional, cell-based
[2] = Solubility of the compound in water based media; type: physicochemical; conditions: buffer
[3] = Therapeutic index, ratio of IC50 for human BJ cells to IC50 for human K562 cells; type: cell-based; conditions: BJ cells versus K562 cells, read-out: Ratio IC50
[4] = Therapeutic index, ratio of IC50 for human BJ cells to IC50 for human CCRF-CEM cells; type: cell-based; conditions: BJ cells versus CCRF-CEM cells, read-out: Ratio IC50
CCRF-CEM [5] = assay: Cytotoxicity against human daunorubicine resistant CEM cells after 72 hrs by MTT assay; type: functional, cell-based
Outline: (§1)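 Cells seeded at 2500–30,000 per well according to cell type and pre-incubated 24 h at 37 °C, 5% CO2. Four-fold dilutions of compounds dissolved in 10% DMSO were added at time zero, in quadruplicate, then incubated 72 h. MTT was added for a further 1–4 h and formazan dissolved in 10% aq SDS (pH 5.5) overnight at 37 °C. OD was read at 540 nm. Survival was taken as % of mean control OD, and IC50 was read from dose-response curves.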

A549 = assay: Cytotoxicity against human A549 cells after 72 hrs by MTT assay; type: functional, cell-based; conditions: A549, 72 h; outline: as §1
K562 [6] = assay: Cytotoxicity against human K562 cells after 72 hrs by MTT assay; type: functional, cell-based; conditions: K562, 72 h; outline: as §1
K562 [7] = assay: Cytotoxicity against human paclitaxel resistant K562 cells after 72 hrs by MTT assay; type: functional, cell-based; conditions: K562, 72 h; outline: as §1
HCT-116 [8] = assay: Cytotoxicity against human HCT116 cells after 72 hrs by MTT assay; type: functional, cell-based; conditions: HCT-116, 72 h; outline: as §1
HCT-116 [9] = assay: Cytotoxicity against human p53-deficient HCT116 cells after 72 hrs by MTT assay; type: functional, cell-based; conditions: HCT-116, 72 h; outline: as §1
BJ = assay: Cytotoxicity against human BJ cells after 72 hrs by MTT assay; type: cell-based; outline: as §1
MRC5 = assay: Cytotoxicity against human MRC5 cells after 72 hrs by MTT assay; type: cell-based; conditions: MRC5, 72 h; outline: as §1
[10] = Therapeutic index, ratio of IC50 for human BJ cells to IC50 for paclitaxel-resistant human K562 cells; type: cell-based; conditions: BJ cells versus paclitaxel-resistant K562 cells, read-out: Ratio IC50
[11] = Therapeutic index, ratio of IC50 for human MRC5 cells to IC50 for human CCRF-CEM cells; type: cell-based; conditions: MRC5 cells versus CCRF-CEM cells, read-out: Ratio IC50

Compound: CCOC(=O)C1=C(O)C(C)(C)[C@@H]2CC[C@]3(C)[C@H](CC[C@@H]4[C@H]5[C@H]6OC[C@@]5(CCC6(C)C)CC[C@]43C)[C@@]2(C)C1
IC50 (CCRF-CEM [1]): > 250 µM

Compound: CC(C)[C@@H]1CC[C@]2(C(=O)O)CC[C@]3(C)[C@H](CC[C@@H]4[C@@]5(C)Cc6cnn(-c7ccccc7)c6C(C)(C)[C@@H]5CC[C@]43C)[C@@H]12
IC50 (CCRF-CEM [1]): 45 µM | solubility [2]: Insoluble

Compound: CC1(C)CC[C@]23CC[C@]4(C)[C@H](CC[C@@H]5[C@@]6(C)C=C(O)C(=O)C(C)(C)[C@@H]6CC[C@]54C)[C@H]2[C@H]1OC3
IC50 (CCRF-CEM [1]): 25 µM

Compound: CC(C)[C@@H]1CC[C@]2(C(=O)O)CC[C@]3(C)[C@H](CC[C@@H]4[C@@]5(C)CC(Br)(Br)C(=O)C(C)(C)[C@@H]5CC[C@]43C)[C@@H]12
selectivity ratio [3]: > 10 | selectivity ratio [4]: > 10 | IC50 (CCRF-CEM [1]): 1 µM | IC50 (CCRF-CEM [5]): 7 µM | IC50 (A549): 8.4 µM | IC50 (K562 [6]): 0.9 µM | IC50 (K562 [7]): 1.1 µM | IC50 (HCT-116 [8]): 2.4 µM | IC50 (HCT-116 [9]): 2.6 µM | IC50 (BJ): 13.3 µM | IC50 (MRC5): 8 µM | selectivity ratio [10]: > 10 | selectivity ratio [11]: 8

Compound: CC1(C)CC[C@]23CC[C@]4(C)[C@H](CC[C@@H]5[C@@]6(C)CC(Br)(Br)C(=O)C(C)(C)[C@@H]6CC[C@]54C)[C@H]2[C@H]1OC3
IC50 (CCRF-CEM [1]): > 250 µM

Compound: CC1(C)CC[C@]23CC[C@]4(C)[C@H](CC[C@@H]5[C@@]6(C)Cc7c(n[nH]c7O)C(C)(C)[C@@H]6CC[C@]54C)[C@H]2[C@H]1OC3
IC50 (CCRF-CEM [1]): 33 µM | solubility [2]: Insoluble

Compound: C=C(C)[C@@H]1CC[C@]2(C(=O)O)CC[C@]3(C)[C@H](CC[C@@H]4[C@@]5(C)C/C(=C/O)C(=O)C(C)(C)[C@@H]5CC[C@]43C)[C@@H]12
selectivity ratio [3]: 6.6 | selectivity ratio [4]: > 10 | IC50 (CCRF-CEM [1]): 4 µM | IC50 (CCRF-CEM [5]): 29.6 µM | IC50 (A549): 17.6 µM | IC50 (K562 [6]): 8.4 µM | IC50 (K562 [7]): 12.7 µM | IC50 (HCT-116 [8]): 12.1 µM | IC50 (HCT-116 [9]): 13.7 µM | IC50 (BJ): 55.5 µM | IC50 (MRC5): 29.9 µM | selectivity ratio [10]: 4.4 | selectivity ratio [11]: 8.5

Compound: CC(C)[C@@H]1CC[C@]2(C(=O)O)CC[C@]3(C)[C@H](CC[C@@H]4[C@@]5(C)CCC(=O)C(C)(C)[C@@H]5CC[C@]43C)[C@@H]12 [DIHYDROBETULONIC ACID]
IC50 (CCRF-CEM [1]): 4 µM | IC50 (CCRF-CEM [5]): 9.4 µM | IC50 (A549): 5.9 µM | IC50 (K562 [6]): 2.5 µM | IC50 (K562 [7]): 4 µM | IC50 (HCT-116 [8]): 4.1 µM | IC50 (HCT-116 [9]): 6.1 µM | IC50 (BJ): 22.6 µM | IC50 (MRC5): 11.7 µM

Compound: CC1(C)CC[C@]23CC[C@]4(C)[C@H](CC[C@@H]5[C@@]6(C)C=C(N7CCOCC7)C(=O)C(C)(C)[C@@H]6CC[C@]54C)[C@H]2[C@H]1OC3
IC50 (CCRF-CEM [1]): 226 µM

Compound: CCOC(=O)C1=C(O)C(C)(C)[C@@H]2CC[C@]3(C)[C@H](CC[C@@H]4[C@H]5[C@H](C(C)C)CC[C@]5(C(=O)O)CC[C@]43C)[C@@]2(C)C1
IC50 (CCRF-CEM [1]): 142 µM

Compound: C=C(C)[C@@H]1CC[C@]2(C(=O)O)CC[C@]3(C)[C@H](CC[C@@H]4[C@@]5(C)CC(C(=O)OCC)=C(O)C(C)(C)[C@@H]5CC[C@]43C)[C@@H]12
IC50 (CCRF-CEM [1]): 161 µM

Compound: CC1(C)CC[C@]23CC[C@]4(C)[C@H](CC[C@@H]5[C@@]6(C)C/C(=C/O)C(=O)C(C)(C)[C@@H]6CC[C@]54C)[C@H]2[C@H]1OC3
IC50 (CCRF-CEM [1]): > 250 µM

Compound: CC(C)[C@@H]1CC[C@]2(C(=O)O)CC[C@]3(C)[C@H](CC[C@@H]4[C@@]5(C)C/C(=C/O)C(=O)C(C)(C)[C@@H]5CC[C@]43C)[C@@H]12
IC50 (CCRF-CEM [1]): 61 µM

Compound: C=C(C)[C@@H]1CC[C@]2(C(=O)O)CC[C@]3(C)[C@H](CC[C@@H]4[C@@]5(C)Cc6c[nH]nc6C(C)(C)[C@@H]5CC[C@]43C)[C@@H]12
IC50 (CCRF-CEM [1]): 3 µM | IC50 (CCRF-CEM [5]): 10.4 µM | IC50 (A549): 5.2 µM | IC50 (K562 [6]): 2.6 µM | IC50 (K562 [7]): 3 µM | IC50 (HCT-116 [8]): 4.5 µM | IC50 (HCT-116 [9]): 3.3 µM | IC50 (BJ): 35.8 µM | IC50 (MRC5): 14.1 µM | solubility [2]: Insoluble

Compound: CC1(C)CC[C@]23CC[C@]4(C)[C@H](CC[C@@H]5[C@@]6(C)CC(Br)C(=O)C(C)(C)[C@@H]6CC[C@]54C)[C@H]2[C@H]1OC3 (mixture of isomers)
IC50 (CCRF-CEM [1]): > 250 µM

Compound: CC1(C)CC[C@]23CC[C@]4(C)[C@H](CC[C@@H]5[C@@]6(C)Cc7cnoc7C(C)(C)[C@@H]6CC[C@]54C)[C@H]2[C@H]1OC3
IC50 (CCRF-CEM [1]): > 250 µM | solubility [2]: Insoluble

Compound: CC1(C)CC[C@]23CC[C@]4(C)[C@H](CC[C@@H]5[C@@]6(C)Cc7sc(Br)nc7C(C)(C)[C@@H]6CC[C@]54C)[C@H]2[C@H]1OC3
IC50 (CCRF-CEM [1]): 150 µM | solubility [2]: Insoluble

The next lines start with results.

solubility [2]: Insoluble
Compound: CC(C)[C@@H]1CC[C@]2(C(=O)O)CC[C@]3(C)[C@H](CC[C@@H]4[C@@]5(C)Cc6sc(Br)nc6C(C)(C)[C@@H]5CC[C@]43C)[C@@H]12
IC50 (CCRF-CEM [1]): 11 µM

solubility [2]: Insoluble
Compound: CC1(C)CC[C@]23CC[C@]4(C)[C@H](CC[C@@H]5[C@@]6(C)Cc7c[nH]nc7C(C)(C)[C@@H]6CC[C@]54C)[C@H]2[C@H]1OC3
IC50 (CCRF-CEM [1]): 210 µM

solubility [2]: Insoluble
Compound: CC1(C)CC[C@]23CC[C@]4(C)[C@H](CC[C@@H]5[C@@]6(C)Cc7conc7C(C)(C)[C@@H]6CC[C@]54C)[C@H]2[C@H]1OC3
IC50 (CCRF-CEM [1]): > 250 µM

solubility [2]: Insoluble
Compound: CC(C)[C@@H]1CC[C@]2(C(=O)O)CC[C@]3(C)[C@H](CC[C@@H]4[C@@]5(C)Cc6c(n[nH]c6O)C(C)(C)[C@@H]5CC[C@]43C)[C@@H]12
IC50 (CCRF-CEM [1]): 123 µM

solubility [2]: Insoluble
Compound: CC1(C)CC[C@]23CC[C@]4(C)[C@H](CC[C@@H]5[C@@]6(C)Cc7sc(N)nc7C(C)(C)[C@@H]6CC[C@]54C)[C@H]2[C@H]1OC3
IC50 (CCRF-CEM [1]): 85 µM

solubility [2]: Insoluble
Compound: C=C(C)[C@@H]1CC[C@]2(C(=O)O)CC[C@]3(C)[C@H](CC[C@@H]4[C@@]5(C)Cc6c(n[nH]c6O)C(C)(C)C5CC[C@]43C)[C@@H]12 (single isomer, unassigned)
IC50 (CCRF-CEM [1]): 22 µM

solubility [2]: Insoluble
Compound: C=C(C)[C@@H]1CC[C@]2(C(=O)O)CC[C@]3(C)[C@H](CC[C@@H]4[C@@]5(C)Cc6cnn(-c7ccccc7)c6C(C)(C)[C@@H]5CC[C@]43C)[C@@H]12
IC50 (CCRF-CEM [1]): 31 µM

solubility [2]: Insoluble
Compound: CC1(C)CC[C@]23CC[C@]4(C)[C@H](CC[C@@H]5[C@@]6(C)Cc7cnn(-c8ccccc8)c7C(C)(C)[C@@H]6CC[C@]54C)[C@H]2[C@H]1OC3
IC50 (CCRF-CEM [1]): 250 µM

solubility [2]: Insoluble
Compound: CC(C)[C@@H]1CC[C@]2(C(=O)O)CC[C@]3(C)[C@H](CC[C@@H]4[C@@]5(C)Cc6c[nH]nc6C(C)(C)[C@@H]5CC[C@]43C)[C@@H]12
IC50 (CCRF-CEM [1]): 3 µM | IC50 (CCRF-CEM [5]): 8.2 µM | IC50 (A549): 3.6 µM | IC50 (K562 [6]): 3.5 µM | IC50 (K562 [7]): 2.7 µM | IC50 (HCT-116 [8]): 3.9 µM | IC50 (HCT-116 [9]): 2.8 µM | IC50 (BJ): 22.4 µM | IC50 (MRC5): 13.4 µM

solubility [2]: Insoluble
Compound: CC(C)[C@@H]1CC[C@]2(C(=O)O)CC[C@]3(C)[C@H](CC[C@@H]4[C@@]5(C)Cc6sc(N)nc6C(C)(C)[C@@H]5CC[C@]43C)[C@@H]12
IC50 (CCRF-CEM [1]): 3 µM | IC50 (CCRF-CEM [5]): 11.2 µM | IC50 (A549): 7 µM | IC50 (K562 [6]): 4.8 µM | IC50 (K562 [7]): 6.9 µM | IC50 (HCT-116 [8]): 5.1 µM | IC50 (HCT-116 [9]): 4.3 µM | IC50 (BJ): 24.9 µM | IC50 (MRC5): 15.7 µM
